Data taken from ChEMBL document CHEMBL4665666, “Discovery and characterization of trypanocidal cysteine protease inhibitors from the 'malaria box'” (Eur J Med Chem, 2019).
pIC50, pKi: −log10 of the molar value. The source made the active and inactive calls. No cut-off for these calls is given here.

Assays:
[1] = biological target: Rhodesain (Trypanosoma brucei rhodesiense) (UniProt Q95PM0); experiment: Inhibition of recombinant Trypanosoma brucei rhodesain expressed in Pichia pastoris at 5 uM using Z-FR-AMC as substrate and measured at 12 sec interval for 5 mins without preincubation by fluorimetric analysis relative to control
In short: (§1)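 Recombinant rhodesain or cruzain (1 nM) in 0.1 M sodium acetate pH 5.5, 0.01% Triton X-100, 1 mM β-mercaptoethanol. Compound at a single concentration, either without or after 10 min enzyme pre-incubation. Inhibition is relative to DMSO, with E-64 as positive control. Done in duplicate (primary screen) or triplicate.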

[2] = test system: Trypanosoma brucei rhodesiense; experiment: Trypanocidal activity against Trypanosoma brucei rhodesiense STI B900 assessed as reduction in parasite viability; format: functional, organism-based
[3] = biological target: Rhodesain (Trypanosoma brucei rhodesiense) (UniProt Q95PM0); experiment: Inhibition of recombinant Trypanosoma brucei rhodesain expressed in Pichia pastoris at 5 uM using Z-FR-AMC as substrate preincubated for 10 mins followed by substrate addition and measured at 12 sec interval for 5 mins by fluorimetric analysis relative to control; settings: time 15.0 min; in short: as §1
[4] = biological target: Cruzipain (Trypanosoma cruzi) (UniProt P25779); experiment: Inhibition of recombinant Trypanosoma cruzi cruzain at 2.5 uM using Z-FR-AMC as substrate preincubated for 10 mins followed by substrate addition and measured at 12 sec interval for 5 mins by fluorimetric analysis relative to control; settings: time 15.0 min
In short: as §1, with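 “pre-incubation. Z-FR-AMC 2.5 µM, read at 340/440 nm every 12 s for 5 min.” for “pre-incubation.”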

[5] = biological target: Cruzipain (Trypanosoma cruzi) (UniProt P25779); experiment: Inhibition of recombinant Trypanosoma cruzi cruzain at 2.5 uM using Z-FR-AMC as substrate and measured at 12 sec interval for 5 mins without preincubation by fluorimetric analysis relative to control
In short: as §1, with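 “pre-incubation. Z-FR-AMC 2.5 µM, read at 340/440 nm every 12 s for 5 min.” for “pre-incubation.”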

[6] = biological target: Rhodesain (Trypanosoma brucei rhodesiense) (UniProt Q95PM0); experiment: Inhibition of recombinant Trypanosoma brucei rhodesain expressed in Pichia pastoris at 2.5 uM using Z-FR-AMC as substrate preincubated for 10 mins followed by substrate addition and measured at 12 sec interval for 5 mins by fluorimetric analysis relative to control; settings: time 15.0 min
In short: (§2)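 Run with no pre-incubation or with 10 min enzyme-compound pre-incubation. Fluorescence read at 340/440 nm. Concentration was set by solubility under assay conditions. Inhibition is against DMSO, with E-64 as positive control; triplicate.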

[7] = biological target: Rhodesain (Trypanosoma brucei rhodesiense) (UniProt Q95PM0); experiment: Inhibition of recombinant Trypanosoma brucei rhodesain expressed in Pichia pastoris at 2.5 uM using Z-FR-AMC as substrate and measured at 12 sec interval for 5 mins without preincubation by fluorimetric analysis relative to control; in short: as §2
[8] = biological target: Cruzipain (Trypanosoma cruzi) (UniProt P25779); experiment: Inhibition of recombinant Trypanosoma cruzi cruzain at 5 uM using Z-FR-AMC as substrate and measured at 12 sec interval for 5 mins without preincubation by fluorimetric analysis relative to control; in short: as §1
[9] = test system: Trypanosoma cruzi; experiment: Trypanocidal activity against Trypanosoma cruzi Tulahuen C4 assessed as reduction in parasite viability; format: functional, organism-based
[10] = test system: Trypanosoma brucei brucei; experiment: Trypanocidal activity against Trypanosoma brucei brucei Squib 427 assessed as reduction in parasite viability; format: functional, organism-based
[11] = biological target: Cruzipain (Trypanosoma cruzi) (UniProt P25779); experiment: Inhibition of recombinant Trypanosoma cruzi cruzain at 5 uM using Z-FR-AMC as substrate preincubated for 10 mins followed by substrate addition and measured at 12 sec interval for 5 mins by fluorimetric analysis relative to control; settings: time 15.0 min; in short: as §1
[12] = biological target: Rhodesain (Trypanosoma brucei rhodesiense) (UniProt Q95PM0); experiment: Inhibition of recombinant Trypanosoma brucei rhodesain expressed in Pichia pastoris at 10 uM using Z-FR-AMC as substrate and measured at 12 sec interval for 5 mins without preincubation by fluorimetric analysis relative to control
In short: as §1, with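 “pre-incubation. Z-FR-AMC 2.5 µM, read at 340/440 nm every 12 s for 5 min.” for “pre-incubation.”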

[13] = biological target: Cruzipain (Trypanosoma cruzi) (UniProt P25779); experiment: Inhibition of recombinant Trypanosoma cruzi cruzain at 100 uM using Z-FR-AMC as substrate preincubated for 10 mins followed by substrate addition and measured at 12 sec interval for 5 mins by fluorimetric analysis relative to control; settings: time 15.0 min
In short: as §1, with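 “pre-incubation. Z-FR-AMC 2.5 µM, read at 340/440 nm every 12 s for 5 min.” for “pre-incubation.”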

[14] = biological target: T1, Cruzipain (Trypanosoma cruzi, UniProt P25779); experiment: Inhibition of recombinant Trypanosoma cruzi cruzain using Z-FR-AMC as substrate and measured at 12 sec interval for 5 mins without preincubation by fluorimetric analysis
In short: (§3)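 Cruzain (recombinant, 1 nM) in 0.1 M sodium acetate pH 5.5 with 0.01% Triton X-100 and 1 mM β-mercaptoethanol; Z-FR-AMC 2.5 µM, read at 340/440 nm every 12 s for 5 min, with or without 10 min enzyme–compound pre-incubation. […] For mechanism and Ki, 0.3–20.0 µM substrate and five inhibitor levels were used, with Lineweaver-Burk plots.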

[15] = biological target: Cruzipain (Trypanosoma cruzi) (UniProt P25779); experiment: Inhibition of recombinant Trypanosoma cruzi cruzain at 10 uM using Z-FR-AMC as substrate preincubated for 10 mins followed by substrate addition and measured at 12 sec interval for 5 mins by fluorimetric analysis relative to control; settings: time 15.0 min
In short: as §1, with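 “pre-incubation. Z-FR-AMC 2.5 µM, read at 340/440 nm every 12 s for 5 min.” for “pre-incubation.”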

[16] = test system: Trypanosoma cruzi; experiment: Trypanocidal activity against Trypanosoma cruzi Y strain trypomastigotes infected in C57BL/6 mouse peritoneal macrophage assessed as reduction in number of trypomastigotes release at 50 uM and measured after day 3 to day 11 post-infection by Neubauer chamber method; format: functional, organism-based; settings: time 11.0 day
In short: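 Thioglycolate-elicited peritoneal macrophages from female C57BL/6 mice, 2 × 10^5/well, infected 2 h at 37°C with Y strain trypomastigotes at 5:1 (parasite:cell) and washed. They were then held with compound (3.125–50 µM) or IFN-γ 100 ng/mL. Trypomastigotes released into the supernatant were counted in a Neubauer chamber at several days after infection. Three independent experiments, each in triplicate.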

[17] = biological target: Cruzipain (Trypanosoma cruzi) (UniProt P25779); experiment: Inhibition of recombinant Trypanosoma cruzi cruzain at 50 uM preincubated with enzyme for 5 mins followed by substrate addition in absence of BSA relative to control
In short: (§4)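 For BSA sensitivity, compound was held 5 min with BSA (2 mg/mL in 0.001% Triton X-100), then 5 min with 1 nM cruzain, before substrate was added and activity monitored. Parallel runs omitted BSA under otherwise identical conditions.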

[18] = biological target: Cruzipain (Trypanosoma cruzi) (UniProt P25779); experiment: Inhibition of recombinant Trypanosoma cruzi cruzain at 50 uM preincubated for 10 mins in absence of Triton X-100 relative to control
In short: (§5)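 To test detergent sensitivity, cruzain was pre-incubated 10 min at room temperature with compound with no Triton X-100, 0.01% or 0.1% Triton X-100. Cleavage of Z-FR-AMC was then followed at pH 5.5 in acetate buffer. Percent inhibition was compared across detergent levels.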

[19] = biological target: T2, cathepsin S (Homo sapiens, UniProt P25774); experiment: Inhibition of recombinant human cathepsin S expressed in Escherichia coli at 50 uM using Z-VVR-AMC as substrate preincubated for 10 mins followed by substrate addition and measured after 15 mins by microplate reader based assay relative to control; settings: probe Z-VVR-AMC, in the assay text read “preincubated for 5 mins” for “preincubated for 10 mins”, time 20 min
In short: (§6)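 Run with or without 5 min compound–enzyme pre-incubation. AMC fluorescence at 380/460 nm over 15 min. Inhibition relative to DMSO (2% final); E64 1 µM as positive control. Two independent experiments, each in triplicate.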

[20] = biological target: T3, cathepsin B (Rattus norvegicus, UniProt P00787); experiment: Inhibition of rat cathepsin B at 50 uM using Z-FR-AMC as substrate preincubated for 5 mins followed by substrate addition and measured after 15 mins by microplate reader based assay relative to control; settings: probe Z-FR-AMC
[21] = biological target: T3, cathepsin B; experiment: Inhibition of rat cathepsin B at 50 uM using Z-FR-AMC as substrate measured after 15 mins without preincubation by microplate reader based assay relative to control; settings: probe Z-FR-AMC
In short: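 Rat cathepsin B (20 nM) at 25°C in 100 mM sodium phosphate, 100 mM NaCl, 1 mM EDTA, 1 mM DTT, 0.01% CHAPS. Compound pre-incubated 0 or 5 min with enzyme; Z-FR-AMC 50 µM, ex 380/em 440 nm, monitored 15 min. Inhibition is versus 2% DMSO, with 1 µM E64 control. Two independent experiments in triplicate.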

[22] = biological target: Cruzipain (Trypanosoma cruzi) (UniProt P25779); experiment: Inhibition of recombinant Trypanosoma cruzi cruzain at 100 uM using Z-FR-AMC as substrate and measured at 12 sec interval for 5 mins without preincubation by fluorimetric analysis relative to control
In short: as §1, with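 “pre-incubation. Z-FR-AMC 2.5 µM, read at 340/440 nm every 12 s for 5 min.” for “pre-incubation.”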

[23] = biological target: T1, Cruzipain; experiment: Competitive inhibition of recombinant Trypanosoma cruzi cruzain by Lineweaver-Burk plot analysis; in short: as §3
[24] = biological target: Cruzipain (Trypanosoma cruzi) (UniProt P25779); experiment: Inhibition of recombinant Trypanosoma cruzi cruzain at 10 uM using Z-FR-AMC as substrate and measured at 12 sec interval for 5 mins without preincubation by fluorimetric analysis relative to control
In short: as §1, with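 “pre-incubation. Z-FR-AMC 2.5 µM, read at 340/440 nm every 12 s for 5 min.” for “pre-incubation.”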

[25] = biological target: Rhodesain (Trypanosoma brucei rhodesiense) (UniProt Q95PM0); experiment: Inhibition of recombinant Trypanosoma brucei rhodesain expressed in Pichia pastoris at 100 uM using Z-FR-AMC as substrate and measured at 12 sec interval for 5 mins without preincubation by fluorimetric analysis relative to control; in short: as §2
[26] = biological target: Rhodesain (Trypanosoma brucei rhodesiense) (UniProt Q95PM0); experiment: Inhibition of recombinant Trypanosoma brucei rhodesain expressed in Pichia pastoris at 10 uM using Z-FR-AMC as substrate preincubated for 10 mins followed by substrate addition and measured at 12 sec interval for 5 mins by fluorimetric analysis relative to control; settings: time 15.0 min
In short: as §1, with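 “pre-incubation. Z-FR-AMC 2.5 µM, read at 340/440 nm every 12 s for 5 min.” for “pre-incubation.”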

[27] = biological target: Rhodesain (Trypanosoma brucei rhodesiense, UniProt Q95PM0); experiment: Inhibition of recombinant Trypanosoma brucei rhodesain expressed in Pichia pastoris using Z-FR-AMC as substrate and measured at 12 sec interval for 5 mins without preincubation by fluorimetric analysis
In short: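 Rhodesain (1 nM) with Z-FR-AMC (2.5 µM) in 0.1 M sodium acetate pH 5.5, 0.01% Triton X-100, 1 mM β-mercaptoethanol, with or without 10 min enzyme-compound pre-incubation. Fluorescence read at 340/440 nm. IC50 by four-parameter nonlinear regression from at least six concentrations in triplicate, with at least two independent runs. Mean ± SEM reported.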

[28] = biological target: Rhodesain (Trypanosoma brucei rhodesiense) (UniProt Q95PM0); experiment: Inhibition of recombinant Trypanosoma brucei rhodesain expressed in Pichia pastoris at 100 uM using Z-FR-AMC as substrate preincubated for 10 mins followed by substrate addition and measured at 12 sec interval for 5 mins by fluorimetric analysis relative to control; settings: time 15.0 min; in short: as §2
[29] = biological target: Cruzipain (Trypanosoma cruzi) (UniProt P25779); experiment: Inhibition of recombinant Trypanosoma cruzi cruzain at 50 uM preincubated for 10 mins in presence of 0.01% Triton X-100 relative to control; in short: as §5
[30] = biological target: Cruzipain (Trypanosoma cruzi) (UniProt P25779); experiment: Inhibition of recombinant Trypanosoma cruzi cruzain at 50 uM preincubated with BSA for 5 mins followed by incubation with enzyme for 5 mins followed by substrate addition relative to control; settings: time 10.0 min; in short: as §4
[31] = biological target: Cruzipain (Trypanosoma cruzi) (UniProt P25779); experiment: Inhibition of recombinant Trypanosoma cruzi cruzain at 50 uM preincubated for 10 mins in presence of 0.1% Triton X-100 relative to control; in short: as §5
[32] = biological target: T2, cathepsin S; experiment: Inhibition of recombinant human cathepsin S expressed in Escherichia coli at 50 uM using Z-VVR-AMC as substrate and measured after 15 mins without preincubation by microplate reader based assay relative to control; settings: probe Z-VVR-AMC; in short: as §6

Sequence of Cruzipain (Trypanosoma cruzi) (P25779 123-467 limits assumed): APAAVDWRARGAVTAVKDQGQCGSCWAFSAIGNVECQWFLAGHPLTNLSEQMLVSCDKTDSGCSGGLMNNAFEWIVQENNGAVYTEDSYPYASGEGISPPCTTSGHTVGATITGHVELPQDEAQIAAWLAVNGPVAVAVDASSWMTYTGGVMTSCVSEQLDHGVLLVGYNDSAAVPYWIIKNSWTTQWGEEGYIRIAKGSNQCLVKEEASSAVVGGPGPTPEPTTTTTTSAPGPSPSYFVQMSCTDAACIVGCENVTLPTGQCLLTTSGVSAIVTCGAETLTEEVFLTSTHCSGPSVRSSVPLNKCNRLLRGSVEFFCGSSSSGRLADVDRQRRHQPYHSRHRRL
Sequence of Rhodesain (Trypanosoma brucei rhodesiense) (Q95PM0 1-450): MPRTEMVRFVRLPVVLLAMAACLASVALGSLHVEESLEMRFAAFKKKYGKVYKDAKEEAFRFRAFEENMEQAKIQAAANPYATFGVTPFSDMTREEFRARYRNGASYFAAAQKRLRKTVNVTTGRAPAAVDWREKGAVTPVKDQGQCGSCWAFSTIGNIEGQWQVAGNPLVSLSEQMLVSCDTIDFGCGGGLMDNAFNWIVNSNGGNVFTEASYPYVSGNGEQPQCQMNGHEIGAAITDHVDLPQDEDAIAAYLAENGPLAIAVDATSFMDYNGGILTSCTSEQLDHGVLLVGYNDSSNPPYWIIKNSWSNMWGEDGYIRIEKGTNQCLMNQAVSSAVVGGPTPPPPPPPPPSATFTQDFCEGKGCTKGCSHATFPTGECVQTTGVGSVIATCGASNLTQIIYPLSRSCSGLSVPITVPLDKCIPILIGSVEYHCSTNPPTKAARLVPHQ
T3 sequence (P00787 whole entry): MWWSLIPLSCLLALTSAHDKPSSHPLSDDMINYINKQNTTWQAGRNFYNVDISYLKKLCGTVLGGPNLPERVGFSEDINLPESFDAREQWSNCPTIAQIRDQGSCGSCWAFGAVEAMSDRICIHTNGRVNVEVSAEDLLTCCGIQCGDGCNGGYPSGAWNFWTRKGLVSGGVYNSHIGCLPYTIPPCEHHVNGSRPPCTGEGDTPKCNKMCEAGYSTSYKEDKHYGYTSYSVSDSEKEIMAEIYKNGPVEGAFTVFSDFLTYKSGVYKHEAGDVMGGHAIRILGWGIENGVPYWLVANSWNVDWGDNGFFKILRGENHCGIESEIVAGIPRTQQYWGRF
T2 sequence (P25774 whole entry): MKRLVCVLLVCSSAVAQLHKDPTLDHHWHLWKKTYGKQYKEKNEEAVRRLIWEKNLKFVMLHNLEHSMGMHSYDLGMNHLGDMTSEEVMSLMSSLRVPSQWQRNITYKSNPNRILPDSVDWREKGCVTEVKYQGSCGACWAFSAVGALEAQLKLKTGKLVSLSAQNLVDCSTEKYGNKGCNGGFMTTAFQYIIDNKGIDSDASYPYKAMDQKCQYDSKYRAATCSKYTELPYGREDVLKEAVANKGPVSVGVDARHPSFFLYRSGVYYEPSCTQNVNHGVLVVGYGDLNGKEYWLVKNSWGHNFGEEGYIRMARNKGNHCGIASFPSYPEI
T1 sequence (P25779 whole entry): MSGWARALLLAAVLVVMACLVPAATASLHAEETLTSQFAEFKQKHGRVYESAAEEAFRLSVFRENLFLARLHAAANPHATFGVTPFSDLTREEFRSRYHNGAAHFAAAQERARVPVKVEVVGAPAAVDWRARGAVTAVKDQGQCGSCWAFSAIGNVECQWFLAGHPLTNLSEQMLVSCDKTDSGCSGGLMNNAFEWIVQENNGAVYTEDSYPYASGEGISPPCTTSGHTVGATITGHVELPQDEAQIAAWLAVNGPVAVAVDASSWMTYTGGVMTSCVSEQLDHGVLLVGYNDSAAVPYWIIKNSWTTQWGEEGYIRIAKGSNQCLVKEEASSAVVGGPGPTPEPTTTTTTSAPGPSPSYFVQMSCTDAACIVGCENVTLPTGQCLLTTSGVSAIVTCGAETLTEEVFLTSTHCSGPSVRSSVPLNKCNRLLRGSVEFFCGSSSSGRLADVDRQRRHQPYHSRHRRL
Sequence of Rhodesain (Q95PM0 whole entry): as the sequence (Q95PM0 1-450) above

Compound Cc1ccc(C(=O)c2oc3ccc4c(C)cc(=O)oc4c3c2C)cc1 has an inhibition [1] of 60.4%, a pIC50 [2] of 4.49 and an inhibition [3] of 77.1%. For the same compound, the inhibition [4] was 11%, the inhibition [5] was 3% and the inhibition [6] was 12%. It also gave an inhibition [7] of 8%, an inhibition [8] of 53.6% and a pIC50 [9] of 4.49. It also gave a pIC50 [10] of 4.49 and an inhibition [11] of 69%.

c1ccc(CNc2nc(Nc3ccccc3)nc3ccccc23)cc1 gave an inhibition [12] of 14%, an inhibition [13] of 90% and a pIC50 [14] of 5.05. For the same compound, the inhibition [15] was 57%, the Activity [16] was “Active” and the inhibition [17] was 70.2%. The inhibition [18] was 82.4%, the inhibition [1] was 67.1% and the inhibition at 0.25 h, 50 µM [19] was 4.5%. It also gave an inhibition at 0.25 h, 50 µM [20] of 27.5%, an inhibition at 0.25 h, 50 µM [21] of 28.6% and an inhibition [22] of 91%. For the same compound, the pKi [23] was 5.85, the inhibition [24] was 62% and the inhibition [3] was 82.8%. It also gave an inhibition [25] of 85%, an inhibition [26] of 9% and a pIC50 [27] of 4.52. It also gave an inhibition [28] of 94%, an inhibition [29] of 89.8% and an inhibition [30] of 64.4%. For the same compound, the inhibition [8] was 70.8%, the inhibition [31] was 28.1% and the inhibition [11] was 82.3%. The inhibition at 0.25 h, 50 µM [32] was 14.8%.
